# Screening results deposited in PubChem BioAssay by Johns Hopkins Ion Channel Center.
# Sampled rows, rich in hits. Any-hit rate of the full collection: about 2.3%.
# TRPC4 PAM: positive allosteric modulators of TRPC4, primary screen, cell-based, mouse TRPC4beta, HEK293 mu-opioid, Fluo-4 calcium | DAMGO EC20, Fluo-4 Ca2+ flux; stronger effect = higher value | B-score at 10 µM | 310,000 tested, 0.42% active;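 active means B-score of calcium response area above 5 SD of library B-scores, with initial fluorescence ratio within 5 SD of library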
# Target sequence (Q9QUQ5 whole entry, looked up): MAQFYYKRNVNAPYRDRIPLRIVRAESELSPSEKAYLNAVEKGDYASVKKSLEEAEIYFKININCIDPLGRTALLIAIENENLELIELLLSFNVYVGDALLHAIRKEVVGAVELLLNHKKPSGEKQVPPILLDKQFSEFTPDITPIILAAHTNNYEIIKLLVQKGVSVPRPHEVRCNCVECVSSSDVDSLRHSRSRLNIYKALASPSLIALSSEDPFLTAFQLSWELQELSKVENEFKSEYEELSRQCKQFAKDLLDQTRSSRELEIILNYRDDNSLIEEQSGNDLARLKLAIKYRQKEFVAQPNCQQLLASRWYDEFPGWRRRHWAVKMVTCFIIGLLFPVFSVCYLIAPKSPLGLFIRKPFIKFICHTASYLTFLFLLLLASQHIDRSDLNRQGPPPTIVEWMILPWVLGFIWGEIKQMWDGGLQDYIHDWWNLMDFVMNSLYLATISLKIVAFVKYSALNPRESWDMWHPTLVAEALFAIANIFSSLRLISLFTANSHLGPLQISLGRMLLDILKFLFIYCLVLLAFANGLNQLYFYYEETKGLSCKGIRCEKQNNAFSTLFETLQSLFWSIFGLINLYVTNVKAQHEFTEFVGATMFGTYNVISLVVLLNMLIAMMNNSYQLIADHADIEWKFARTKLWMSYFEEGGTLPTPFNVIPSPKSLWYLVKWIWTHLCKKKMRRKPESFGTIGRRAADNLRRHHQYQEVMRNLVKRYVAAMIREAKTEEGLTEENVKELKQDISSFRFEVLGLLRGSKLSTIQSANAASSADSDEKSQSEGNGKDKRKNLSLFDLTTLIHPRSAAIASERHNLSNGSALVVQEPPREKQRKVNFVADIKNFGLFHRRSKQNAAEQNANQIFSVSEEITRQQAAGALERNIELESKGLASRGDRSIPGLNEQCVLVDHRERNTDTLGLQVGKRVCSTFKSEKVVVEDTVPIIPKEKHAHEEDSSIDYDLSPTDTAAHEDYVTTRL
# TRPC4 act: activators of mouse TRPC4 channel, primary screen, Fluo4 calcium, HEK293 TRPC4beta/mu-opioid cells. B-score at 10 µM. 310,000 tested, 0.49% active. Fluo4 calcium fluorescence; stronger effect = higher value;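 active means B-score above 5 SD of library B-scores, and initial fluorescence ratio not above library mean plus 5 SD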;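 further: positive B-score marks a calcium rise read as TRPC4 activation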
#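 Technique: kinetic Fluo4 calcium fluorescence; Test system: TRPC4beta and mu-opioid receptor HEK293 stable cells; Measure: B-scored integrated calcium fluorescence ratio; Benchmarks: low control buffer alone, high control maximal DAMGO; Schedule: 45 min room-temperature Fluo4 loading, 110 s read.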
# TRPC6 act: mouse TRPC6 channel activators, primary screen, cell-based, HEK293, membrane potential dye | B-score at 10 µM | 310,000 tested, 0.13% active | Short transient receptor potential channel 6 (Mus musculus), Q61143 | HEK293-TRPC6 membrane potential dye fluorescence; stronger effect = higher value;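 active means B-score of the integrated fluorescence ratio above library mean plus 3 SD, and starting fluorescence ratio within library mean plus 5 SD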;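 further: higher score means more depolarization so channel activation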
# TRPC4 inh: inhibitors of mouse TRPC4 channel, primary screen, Fluo4 calcium, HEK293 TRPC4beta/mu-opioid cells; Short transient receptor potential channel 4 (Mus musculus), Q9QUQ5; DAMGO-evoked Fluo4 calcium flux; stronger effect = lower value; B-score at 10 µM; 300,000 tested, 0.39% active;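 active means B-score over 3 SD under the library average, no early fluorescence shift, positive overall ratio signal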
#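 Signal: kinetic Fluo4 fluorescence imaging of calcium influx. Material: stable TRPC4beta/mu-opioid receptor HEK293 cells. Probe or stimulus: DAMGO in two steps, submaximal then maximal.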
# TRPC6 inhibitor: mouse TRPC6 channel inhibitors, primary screen, cell-based, HEK293, membrane potential dye | ACh-evoked depolarization; stronger effect = lower value | B-score at 10 µM | 310,000 tested, 1.1% active;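 active means B-score under library mean minus 3 SD, initial fluorescence not abnormally high, positive integrated signal ratio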;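 further: B-score derived from integrated fluorescence ratio over the kinetic read; more negative B-score means stronger inhibition of depolarization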
# A number is an active result; . = inactive.
SMILES,TRPC4 PAM,TRPC4 act,TRPC6 act,TRPC4 inh,TRPC6 inhibitor
NCC(c1ccc(Cl)cc1Cl)c1c[nH]c2ccccc12 (configuration not stated),26,.,.,.,.
CCOC(=O)c1c(C)n(-c2ccccc2)c2ccc(O)cc12,.,.,.,.,.
CC1CC(C)CN(CCCNC(=O)c2cn(C)c3ccc(S(=O)(=O)N4CCCC4)cc3c2=O)C1 (configuration not stated),.,55,.,.,.
CCOc1ccc(OCCC(=O)OCC(=O)Nc2ccc(Cl)cn2)cc1,.,.,.,.,.
COc1ccc(C(c2c(O)ccc3ccccc23)N2CCOCC2)c(OC)c1 (configuration not stated),.,.,.,-6,.
CCCCC(CC)C(=O)Nc1ccccc1C(=O)NC(C)C (configuration not stated),.,.,.,.,.
Cc1cc(C)c(C#N)c(SCCN2CCOCC2)n1,.,.,.,.,.
COc1ccccc1-n1c(-c2ccccc2)c[nH]c1=S,.,.,.,.,.
Cc1cccc(N(Cc2ccccc2)C(=O)c2cc(S(=O)(=O)N3CCOCC3)ccc2Cl)c1,.,.,.,.,.
C=CCN1CCN(C(c2cccc(OC)c2OC)c2nnnn2CCC(C)C)CC1 (configuration not stated),.,.,.,-7,.
O=C(OC(C(=O)NCc1ccccc1)c1ccccc1F)c1ccco1 (configuration not stated),.,.,.,.,.
O=C(Nc1nnc(-c2ccccc2)o1)c1ccc(Cl)cc1,.,48,.,.,.
O=C(Oc1ccc(Br)cc1)c1n[nH]c(=O)c2ccccc12,.,.,.,.,.
O=C(CSc1ccc(F)cc1)NCC1(N2CCOCC2)CCCCC1,.,.,.,.,.
N#CC(c1ccc(Cl)cc1)c1ccc(Cl)nn1 (configuration not stated),.,.,.,.,.
CC(=O)C1=C(S(=O)(=O)c2ccc(C)cc2)CS(=O)(=O)C1,.,.,.,-7,.
Cc1ccc(O)c(NC(=S)NC(=O)Cc2ccc(Cl)cc2)c1,12,.,.,.,.
COc1ccc(Cl)c2sc(N(CCN(C)C)C(=O)CCS(=O)(=O)c3ccc(C)cc3)nc12,23,.,.,.,.
CCOC(=O)C1=C(C)NC(=O)NC1C(C)C (configuration not stated),.,.,.,.,.
Clc1ccc2c(c1)-c1nnc(Br)n1-c1ccccc1S2,.,.,.,-6,.
CCC(C)[C@H](NC(=O)Nc1ccccc1F)C(=O)O (some centres not stated),.,.,.,.,.
FC(F)(F)c1cccc(NC(=S)NNC(=S)NCc2ccccc2)c1,.,.,.,.,.
COc1ccc(-c2csc(N(CCCN(C)C)C(=O)c3cccs3)n2)cc1,.,56,.,.,.
CCOc1ccc(NC(=O)CSc2nnc(CNC(=O)c3ccco3)o2)cc1,.,.,.,.,.
CCSc1nc2c(c(=O)n1Cc1ccccc1)SC(C)C2 (configuration not stated),.,.,.,-6,.
SMILES,TRPC4 PAM,TRPC4 act,TRPC6 act,TRPC4 inh,TRPC6 inhibitor
Cc1cc2ccccn2c1C(=O)c1nc(NCc2ccco2)ncc1Cl,13,.,.,.,.
Cc1nc(C)c(C(=O)NNC(=O)Nc2ccc(Cl)cc2)s1,.,.,.,.,.
CCOC(=O)C1(CCOc2ccccc2)CCN(Cc2cnc(SC)nc2)CC1,.,.,.,.,.
CCN1CCN(C(=O)CCc2nnc(CCc3ccc(OC)cc3)o2)[C@@H](C)C1=O,.,.,.,.,.
CCCCC(=O)N(c1ccc(C(=O)O)cc1)c1nc(-c2ccc(Cl)cc2)c(CC)s1,.,.,.,-6,.
Brc1nc(-c2ccccc2)nc(-c2ccccc2)c1Br,.,.,.,.,.
CCCCn1c(N)c(N(CCOC)C(=O)COC(=O)C(C)(C)Oc2ccc(Cl)cc2)c(=O)[nH]c1=O,.,.,.,.,.
O=C(OCCCCN1C(=O)c2ccccc2C1=O)c1ccc(S(=O)(=O)N2CCCC2)cc1,17,.,.,.,.
Cc1oc(-c2ccccc2F)nc1CSCC(=O)NCc1ccc2c(c1)OCO2,.,.,.,.,.
CCOC(=O)C1(Cc2cccc(Cl)c2)CCCN(C(=O)CCN2CCCC2=O)C1 (configuration not stated),.,.,.,.,.
CCOC(=O)c1c(NC(=O)COC(=O)Cn2cnc3c2c(=O)n(C)c(=O)n3C)sc(C)c1CC,.,.,.,-7,.
CCOC(=O)C1CCN(C2CCN(C(=O)c3oc4c(C)c(C)ccc4c3C)CC2)CC1,.,.,.,-6,.
CCC(C(=O)NC1CCCCCC1)c1ccccc1 (configuration not stated),.,.,.,.,.
CC1C(=O)N(Cc2ccccc2F)c2ccccc2N1C(=O)c1c(F)cccc1F (configuration not stated),10,.,.,.,.
C#CCNC(=O)C1=C[C@H](c2csc3ccccc23)C[C@H](OCc2ccc(CO)cc2)O1,.,52,.,.,.
O=C(CSc1cccc(C(F)(F)F)c1)Nc1cc(S(=O)(=O)N2CCCC2)ccc1Cl,10,.,.,.,.
CCOC(=O)C1=C(C)N=c2s/c(=C/c3cccc([N+](=O)[O-])c3O)c(=O)n2C1c1ccc(OC)cc1OC (configuration not stated),.,.,.,.,-5.2
COC(=O)c1c(NC(=O)C2CCCCC2)sc2c1CC(C)(C)NC2(C)C,.,.,.,.,.
O=C1CC(N2CCN(c3nc4ccccc4s3)CC2)C(=O)N1c1cccc(F)c1 (configuration not stated),10,.,.,.,.
CC(C)Cn1c(CCNC(=O)c2ccco2)nc2ccccc21,.,.,.,.,.
O=C(Nc1nc(N2C(=O)c3ccccc3C2=O)n(-c2ccccc2)n1)c1ccc(Cl)cc1,.,47,.,-6,.
CCC(C)(C)n1nnnc1C(c1cccnc1)N1CCC(Cc2ccccc2)CC1 (configuration not stated),.,.,.,-6,.
COc1ccc(-c2sc(Nc3ccc(F)c(F)c3F)nc2CCC(=O)NN)cc1,.,.,.,.,.
CCCCC(c1nnnn1CC1CCCO1)N1CCN(Cc2ccccc2)CC1 (configuration not stated),.,93,.,-6,.
CCC(=O)Nc1nc2ccccc2n1CCN(CC)CC,11,.,.,.,.
